Experimental data gathered from unrelated publications.
Protocols differ between the studies behind these lines.
Target: Mitogen-activated protein kinase kinase kinase 4 (MAP3K4, Homo sapiens, UniProt Q9Y6R4)

For Cc1ccc(NC(=O)c2ccnc(C(F)(F)F)c2)cc1-c1cc(OCCO)nc(N2CCOCC2)c1, the remaining binding was 90% (binding; competition with immobilised ligand; 1 µM).
C#Cc1cnc(Nc2ccnc(CO)c2)nc1Nc1ccccc1S(C)(=O)=NC#N (centres unmarked) gave a remaining signal of 86% (cell-free assay; 1 µM).
For CO[C@@H]1[C@H](N(C)C(=O)c2ccccc2)C[C@H]2O[C@]1(C)n1c3ccccc3c3c4c(c5c6ccccc6n2c5c31)C(=O)NC4, the inhibition was 4% (enzyme activity; inhibitor; 1 µM).
The remaining binding of N#Cc1ccc(NC(=O)Nc2ccccc2)cc1 is reported as 77% (cell-free assay; competition with immobilised ligand; 25 µM).
The remaining binding of CCCCC(=O)Nc1ccc(-c2ccc3ncn(CCC)c(=O)c3c2)cn1 is reported as 76% (binding; competition with immobilised ligand; 0.5 µM).
The remaining binding of C[C@H]1CC[C@H](n2c3cnccc3c3cnc(Nc4ccc5c(n4)CCN(C(=O)CO)C5)nc32)CC1 is reported as 100% (binding; competition with immobilised ligand; 1 µM).
For CC#CC(=O)N1CCC[C@H]1c1nc(-c2ccc(C(=O)Nc3ccccn3)cc2)c2c(N)nccn12, the inhibition was 19% (enzyme activity; inhibitor; 1 µM).
With C1=C/COCc2cc(ccc2OCCN2CCCC2)Nc2nccc(n2)-c2cccc(c2)COC/1 the remaining binding was 100% (binding; 0.1 µM).
